Active and inactive are the calls of the source.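 The calls were made as follows, unless noted: active = viability at or below 30% in both replicate assays; inconclusive = viability at or below 30% in just one of the two assays; inactive = the rest.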
Key:
[1] = Her2 expression decrease, cell viability multiplex – SKBR3 breast tumor cells, AlphaScreen, ATP viability, primary screen (AID 461;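 active = Her2 level under about 52% in both replicate screens, with viability over 70% of control, limit read from the data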;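 as to Her2 level: lower value means less Her2 protein in the cells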;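 as to viability: percent of carrier control wells set as 100% viability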); conditions: SKBR3 Her2 protein level, 18-24 h, measured here: SKBR3 viability, ATP luminescence, at 10 µM
[2] = molecular target: Receptor tyrosine-protein kinase erbB-2 (Homo sapiens) (UniProt P04626); test: as above; conditions: 18-24 h, at 10 µM, stronger effect = lower value
Chain of Receptor tyrosine-protein kinase erbB-2 (Homo sapiens) (P04626 whole entry, looked up): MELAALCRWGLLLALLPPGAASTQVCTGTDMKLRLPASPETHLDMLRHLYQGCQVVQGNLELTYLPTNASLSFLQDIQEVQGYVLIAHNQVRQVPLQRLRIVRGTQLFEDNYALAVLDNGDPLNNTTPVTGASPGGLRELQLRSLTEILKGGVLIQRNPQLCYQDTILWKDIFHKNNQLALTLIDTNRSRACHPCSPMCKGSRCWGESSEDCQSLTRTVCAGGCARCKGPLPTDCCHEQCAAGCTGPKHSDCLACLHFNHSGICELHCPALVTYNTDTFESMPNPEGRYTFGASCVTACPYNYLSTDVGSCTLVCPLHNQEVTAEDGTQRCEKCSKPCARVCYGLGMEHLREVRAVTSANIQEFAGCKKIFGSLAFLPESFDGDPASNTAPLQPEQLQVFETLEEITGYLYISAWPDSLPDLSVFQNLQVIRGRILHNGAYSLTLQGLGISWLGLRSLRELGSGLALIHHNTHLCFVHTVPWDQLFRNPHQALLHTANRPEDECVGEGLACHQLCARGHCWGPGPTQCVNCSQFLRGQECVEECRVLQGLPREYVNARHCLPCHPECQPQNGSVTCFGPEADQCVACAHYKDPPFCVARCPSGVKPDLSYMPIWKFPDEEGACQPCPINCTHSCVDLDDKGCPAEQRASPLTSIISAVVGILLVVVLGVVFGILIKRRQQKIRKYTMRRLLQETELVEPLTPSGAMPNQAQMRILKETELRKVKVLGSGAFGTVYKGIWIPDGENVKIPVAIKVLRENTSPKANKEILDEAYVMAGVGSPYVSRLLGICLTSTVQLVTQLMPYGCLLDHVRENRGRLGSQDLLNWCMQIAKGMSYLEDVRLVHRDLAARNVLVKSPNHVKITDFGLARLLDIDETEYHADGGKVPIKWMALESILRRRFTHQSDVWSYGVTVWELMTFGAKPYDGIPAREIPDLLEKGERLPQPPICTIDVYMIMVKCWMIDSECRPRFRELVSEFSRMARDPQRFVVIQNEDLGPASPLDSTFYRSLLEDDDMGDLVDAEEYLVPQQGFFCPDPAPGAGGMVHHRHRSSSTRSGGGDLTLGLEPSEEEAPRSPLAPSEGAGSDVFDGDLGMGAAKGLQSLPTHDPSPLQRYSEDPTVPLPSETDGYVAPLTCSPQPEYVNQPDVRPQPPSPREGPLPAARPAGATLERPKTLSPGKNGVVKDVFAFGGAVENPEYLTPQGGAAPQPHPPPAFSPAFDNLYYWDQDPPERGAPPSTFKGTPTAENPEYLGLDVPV

[3] = reduced viability of SK-BR-3 breast cancer cells – cell-based, 24 h, human, pilot screen (AID 572;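 active = viability at or below 10% of carrier control in both of two separate runs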;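 also: compound exposure lasted between 18 and 24 h rather than exactly 24 h; 100% = carrier-treated control wells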); conditions: SK-BR-3 viability, CellTiter-Glo luminescence, at 10 µM, stronger effect = lower value
[4] = HUVEC growth inhibition – cell-based, human, primary screen (AID 575); conditions: HUVEC proliferation, CellTiter-Glo luminescence, 72 h; at 10 µM; stronger effect = lower value;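 also: 100% = median of untreated cell wells with 0.1% DMSO on each plate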
In short: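 System: primary human umbilical vein endothelial cells; Quantity: 1250 endothelial cells in each well; Buffer or medium: supplemented EBM, 2% fetal bovine serum; Doses: one dose, 10 µM final, 0.1% DMSO; Incubation: 72 h compound incubation; Technique: ATP-based CellTiter-Glo luminescent read; Evaluation: percent of median DMSO-control luminescence; Controls: vehicle and MePR control wells.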

[5] = H69AR cell proliferation blockers – human, duplicate replicates, primary screen (AID 580;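 active = viability at or under a set limit in both replicates, limit being median viability minus 3 SD, cut at about 48% in these data, passing the limit was not always enough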;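 also: 100% = mean luminescence of untreated wells and 0% = no signal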); conditions: H69AR lung tumor cells viability, ATP luminescence, 72 h; at 10 µM; stronger effect = lower value
[6] = MRP1 drug-resistance reversers in H69AR cells – cell-based, doxorubicin co-treatment, pilot screen (AID 601;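 active = viability loss from added drug above about 55%, and viability with drug at most 40%, in both replicates, limit read from the data, passing the limit was not always enough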); conditions: CellTiter-Glo, 72 h, at 10 µM; for differential viability (reversal): stronger effect = higher value
[7] = yeast transport mutant growth inhibition pilot in 384-well plates, post-Golgi transport modulator project (AID 636; in the data active = inhibition above about 31%); conditions: absorbance 615 nm, about 18 h, stronger effect = higher value
[8] = growth suppression of yeast trafficking mutant, preliminary HTS, modulators of trafficking downstream of Golgi apparatus project, 1536-format plate, OD 615 nm (AID 637; in the data active = inhibition above about 30%); conditions: yeast transport mutant growth, absorbance 615 nm, 18 h; stronger effect = higher value
[9] = H69AR cells + 2 uM doxorubicin, measured here: viability with 2 uM doxorubicin, stronger effect = lower value
[10] = H69AR cells, compound alone cytotoxicity

Row | SMILES | viability [1] | Her2 level [2] | viability [3] | viability [4] | viability [5] | differential viability (reversal) ([6]; H69AR cells + 2 uM doxorubicin) | viability [6, 9] | viability [6, 10] | inhibition [7] | inhibition [8]
1 | O=c1c2cc(Cl)ccc2[nH]c(=S)n1Cc1ccco1 | 84.5% | 81% (inactive) | 84.5% (inactive) | 93.6% (inactive) | 86.7% (inactive) | -1.27% (inactive) | 88% | 86.7% | -8.13% (inactive) | 10.2% (inactive)
2 | CCN1CCN(CCCNC(=O)C2c3ccccc3C(=O)N(C)C2c2ccc(OC)cc2)CC1 (stereo not given) | 102% | 99% (inactive) | 102% (inactive) | 95.9% (inactive) | 110% (inactive) | 16.8% (inactive) | 93.2% | 110% | -1.64% (inactive) | -0.79% (inactive)
3 | CC(NC(=O)c1ccco1)C(c1cccs1)N1CCN(c2ccc(F)cc2)CC1 (stereo not given) | 96% | 89% (inactive) | 96% (inactive) | 67.9% (inactive) | 86.2% (inactive) | -15.7% (inactive) | 102% | 86.2% | -4.13% (inactive) | 0.16% (inactive)
4 | CC(=O)Nc1c(Cl)n(C(C)=O)c2ccccc12 | 85% | 65% (inactive) | 85% (inactive) | 71.6% (inactive) | 84% (inactive) | -6.37% (inactive) | 90.4% | 84% | -7.57% (inactive) | 5.5% (inactive)
5 | CCn1cc(C2=NOC(C(=O)Nc3cc(C)nn3-c3ccccc3)C2)c(C)n1 (stereo not given) | 89.5% | 88.5% (inactive) | 89.5% (inactive) | 101% (inactive) | 101% (inactive) | 8.29% (inactive) | 93% | 101% | -1.18% (inactive) | -8.25% (inactive)
6 | Cc1cc(C)n(C2=NS(=O)(=O)c3ccccc32)n1 | 86.5% | 115% (inactive) | 86.5% (inactive) | 108% (inactive) | 101% (inactive) | 6.08% (inactive) | 95.2% | 101% | 3.07% (inactive) | 5.08% (inactive)
7 | O=C(CSc1nnc(-c2cccnc2)o1)Nc1ccccn1 | 92.5% | 102% (inactive) | 92.5% (inactive) | 94% (inactive) | 94.4% (inactive) | 7.92% (inactive) | 86.5% | 94.4% | 0.68% (inactive) | 31.8% (active)
8 | Cc1ccc(S(=O)(=O)Cc2ccc(C(=O)NCCCN3CCN(C)CC3)o2)cc1 | 104% | 99.5% (inactive) | 104% (inactive) | 96.9% (inactive) | 103% (inactive) | 11% (inactive) | 92.1% | 103% | -0.66% (inactive) | -5.64% (inactive)
9 | CSc1nc(N2CCOCC2)c2ccccc2n1 | 110% | 100% (inactive) | 110% (inactive) | 93.7% (inactive) | 94.6% (inactive) | 7.67% (inactive) | 87% | 94.6% | -2.27% (inactive) | -7.87% (inactive)
10 | CC(NC(=O)CSc1n[nH]c(=O)n1C1CC1)C12CC3CC(CC(C3)C1)C2 (stereo not given) | 91.5% | 106% (inactive) | 91.5% (inactive) | 91.6% (inactive) | 99.8% (inactive) | 6.17% (inactive) | 93.6% | 99.8% | -4% (inactive) | -5.41% (inactive)
11 | Cc1ccc(N(CC(=O)NCC2CCCO2)S(C)(=O)=O)cc1Cl (stereo not given) | 106% | 82.5% (inactive) | 106% (inactive) | 99.1% (inactive) | 89.2% (inactive) | -3.35% (inactive) | 92.6% | 89.2% | 1.41% (inactive) | -3% (inactive)
12 | CCCS(=O)(=O)N1CCN(Cc2ccc(OCc3ccccc3)c(OC)c2)CC1 | 84.5% | 114% (inactive) | 84.5% (inactive) | 105% (inactive) | 87.8% (inactive) | -5.26% (inactive) | 93.1% | 87.8% | 4.19% (inactive) | 30.2% (active)
13 | CCSc1nnc(-c2cccs2)o1 | 89% | 106% (inactive) | 89% (inactive) | 87.3% (inactive) | 92.3% (inactive) | -4.3% (inactive) | 96.6% | 92.3% | -0.13% (inactive) | -2.83% (inactive)
14 | CCNC(=O)c1ccc(NS(=O)(=O)c2ccccc2)cc1 | 124% | 91% (inactive) | 124% (inactive) | 86.1% (inactive) | 90.5% (inactive) | -1.69% (inactive) | 92.2% | 90.5% | 0% (inactive) | 4.1% (inactive)
15 | CC(C)CCNc1cc(=O)n(C)c(=O)n1C | 83.5% | 120% (inactive) | 83.5% (inactive) | 91% (inactive) | 88.2% (inactive) | -0.405% (inactive) | 88.6% | 88.2% | -1.3% (inactive) | 20.3% (inactive)
16 | CCc1cc(C)cc(OCCNC(=O)c2ncn[nH]2)c1 | 117% | 110% (inactive) | 117% (inactive) | 89.7% (inactive) | 90.8% (inactive) | 9.78% (inactive) | 81.1% | 90.8% | -3.95% (inactive) | -1.29% (inactive)
17 | Cc1nn(-c2ccc(F)cc2)c2sc(C(=O)O)cc12 | 99% | 103% (inactive) | 99% (inactive) | 72.9% (inactive) | 89.8% (inactive) | 5.49% (inactive) | 84.3% | 89.8% | 0% (inactive) | 1.64% (inactive)
18 | CCN(Cc1ccccc1)C(c1ccncc1)c1nnnn1C(C)(C)C (stereo not given) | 102% | 76% (inactive) | 102% (inactive) | 99.5% (inactive) | 78.6% (inactive) | -0.555% (inactive) | 79.1% | 78.6% | -5.73% (inactive) | 4.26% (inactive)
19 | CCc1nnc(NC(=O)c2ccc(COc3ccccc3)o2)s1 | 97% | 104% (inactive) | 97% (inactive) | 77.9% (inactive) | 111% (inactive) | 2.33% (inactive) | 109% | 111% | -3.97% (inactive) | -4.6% (inactive)
20 | O=C1CC2CS(=O)(=O)CC2N1c1ccc(Oc2ccccc2)cc1 (stereo not given) | 99% | 87% (inactive) | 99% (inactive) | 78.6% (inactive) | 95.6% (inactive) | -2.44% (inactive) | 98% | 95.6% | -5.47% (inactive) | 3.11% (inactive)
21 | Cc1ccc(S(=O)(=O)Cn2nnnc2CN(Cc2ccco2)CC2CCCO2)cc1 (stereo not given) | 90% | 96.5% (inactive) | 90% (inactive) | 110% (inactive) | 83.3% (inactive) | -0.665% (inactive) | 84% | 83.3% | -2.53% (inactive) | 44.8% (active)
22 | COc1ccc(Cl)cc1S(=O)(=O)n1cnc2ccccc21 | 99% | 106% (inactive) | 99% (inactive) | 59.1% (inactive) | 33.7% (active) | -49.8% (inactive) | 83.5% | 33.7% | -4.59% (inactive) | -2.3% (inactive)
23 | CCOC(=O)c1ccc(-c2c(C(=O)OCC)oc3cc(O)c(CC)cc3c2=O)o1 | 96.5% | 88.5% (inactive) | 96.5% (inactive) | 76.6% (inactive) | 83.3% (inactive) | -19.3% (inactive) | 103% | 83.3% | -3.42% (inactive) | 11.6% (inactive)
24 | COC(=O)C(C)NC(=O)C12CC3CC(CC(C3)C1)C2 (stereo not given) | 92% | 123% (inactive) | 92% (inactive) | 107% (inactive) | 99.7% (inactive) | 4.86% (inactive) | 94.8% | 99.7% | -1.54% (inactive) | -5.33% (inactive)
25 | CC(=O)C1=C(C)NC(C)=C(C(C)=O)C1c1cccs1 | 99% | 86% (inactive) | 99% (inactive) | 84.8% (inactive) | 87% (inactive) | 5.3% (inactive) | 81.7% | 87% | -2.08% (inactive) | -4% (inactive)
26 | CCOC(=O)c1[nH]c2ccccc2c1NC(=O)c1ccco1 | 102% | 79% (inactive) | 102% (inactive) | 106% (inactive) | 80.3% (inactive) | -2.98% (inactive) | 83.2% | 80.3% | -7.03% (inactive) | 4.33% (inactive)
27 | COc1ccccc1OCCSc1nc2ccccc2c(=O)[nH]1 | 81.5% | 105% (inactive) | 81.5% (inactive) | 84.6% (inactive) | 95.2% (inactive) | 15.1% (inactive) | 80.1% | 95.2% | -3.97% (inactive) | -4% (inactive)
28 | Cc1cc(C)c(NC(=O)C2CSCCS2)c(C)c1 (stereo not given) | 90% | 79.5% (inactive) | 90% (inactive) | 99.7% (inactive) | 100% (inactive) | 14.1% (inactive) | 85.9% | 100% | -3.82% (inactive) | -7.17% (inactive)
29 | Cc1ccc(-c2csc3nnc(SCC(=O)NCc4ccco4)n23)cc1 | 88.5% | 84.5% (inactive) | 88.5% (inactive) | 85.6% (inactive) | 84.2% (inactive) | 0.64% (inactive) | 83.6% | 84.2% | -6.27% (inactive) | -4.19% (inactive)
